The results in this text go back to ChEMBL document CHEMBL1126647, “Fluorine-18-labeled progestin ketals: synthesis and target tissue uptake selectivity of potential imaging agents for receptor-positive breast tumors” (J Med Chem, 1993).

Assay [1] deals with T1, Mineralocorticoid receptor (Rattus norvegicus) (UniProt P22199).
T1 sequence (whole entry): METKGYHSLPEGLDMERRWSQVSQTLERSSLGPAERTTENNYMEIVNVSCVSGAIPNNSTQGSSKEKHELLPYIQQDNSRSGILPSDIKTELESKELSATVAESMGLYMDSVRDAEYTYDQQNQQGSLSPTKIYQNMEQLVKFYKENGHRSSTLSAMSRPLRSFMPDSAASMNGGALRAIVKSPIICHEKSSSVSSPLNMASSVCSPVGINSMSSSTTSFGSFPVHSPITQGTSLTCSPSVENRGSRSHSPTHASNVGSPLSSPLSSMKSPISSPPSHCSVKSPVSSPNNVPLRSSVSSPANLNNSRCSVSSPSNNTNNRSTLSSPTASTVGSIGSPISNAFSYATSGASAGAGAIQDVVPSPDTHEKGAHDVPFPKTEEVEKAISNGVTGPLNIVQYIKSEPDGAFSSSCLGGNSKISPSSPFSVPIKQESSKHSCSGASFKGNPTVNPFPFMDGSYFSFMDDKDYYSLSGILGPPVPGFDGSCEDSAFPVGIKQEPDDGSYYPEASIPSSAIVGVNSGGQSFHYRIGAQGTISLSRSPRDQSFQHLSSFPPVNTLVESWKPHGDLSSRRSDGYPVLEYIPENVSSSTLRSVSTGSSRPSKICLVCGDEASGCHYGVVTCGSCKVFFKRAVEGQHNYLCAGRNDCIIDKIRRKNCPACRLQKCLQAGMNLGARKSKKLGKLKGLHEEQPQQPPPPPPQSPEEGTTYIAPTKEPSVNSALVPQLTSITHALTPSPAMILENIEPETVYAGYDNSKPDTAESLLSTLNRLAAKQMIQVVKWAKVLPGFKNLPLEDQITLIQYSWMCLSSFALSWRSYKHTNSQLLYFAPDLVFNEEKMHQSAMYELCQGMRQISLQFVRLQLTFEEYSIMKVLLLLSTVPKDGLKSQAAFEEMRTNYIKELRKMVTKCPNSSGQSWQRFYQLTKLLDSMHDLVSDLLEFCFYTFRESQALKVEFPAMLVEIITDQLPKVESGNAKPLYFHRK
The assay is described as follows: Relative binding affinity (RBA) for mineralocorticoid receptor compared to aldosterone.

In assay [2] the target is T2, Progesterone receptor (Rattus norvegicus) (UniProt Q63449).
T2 sequence (whole entry): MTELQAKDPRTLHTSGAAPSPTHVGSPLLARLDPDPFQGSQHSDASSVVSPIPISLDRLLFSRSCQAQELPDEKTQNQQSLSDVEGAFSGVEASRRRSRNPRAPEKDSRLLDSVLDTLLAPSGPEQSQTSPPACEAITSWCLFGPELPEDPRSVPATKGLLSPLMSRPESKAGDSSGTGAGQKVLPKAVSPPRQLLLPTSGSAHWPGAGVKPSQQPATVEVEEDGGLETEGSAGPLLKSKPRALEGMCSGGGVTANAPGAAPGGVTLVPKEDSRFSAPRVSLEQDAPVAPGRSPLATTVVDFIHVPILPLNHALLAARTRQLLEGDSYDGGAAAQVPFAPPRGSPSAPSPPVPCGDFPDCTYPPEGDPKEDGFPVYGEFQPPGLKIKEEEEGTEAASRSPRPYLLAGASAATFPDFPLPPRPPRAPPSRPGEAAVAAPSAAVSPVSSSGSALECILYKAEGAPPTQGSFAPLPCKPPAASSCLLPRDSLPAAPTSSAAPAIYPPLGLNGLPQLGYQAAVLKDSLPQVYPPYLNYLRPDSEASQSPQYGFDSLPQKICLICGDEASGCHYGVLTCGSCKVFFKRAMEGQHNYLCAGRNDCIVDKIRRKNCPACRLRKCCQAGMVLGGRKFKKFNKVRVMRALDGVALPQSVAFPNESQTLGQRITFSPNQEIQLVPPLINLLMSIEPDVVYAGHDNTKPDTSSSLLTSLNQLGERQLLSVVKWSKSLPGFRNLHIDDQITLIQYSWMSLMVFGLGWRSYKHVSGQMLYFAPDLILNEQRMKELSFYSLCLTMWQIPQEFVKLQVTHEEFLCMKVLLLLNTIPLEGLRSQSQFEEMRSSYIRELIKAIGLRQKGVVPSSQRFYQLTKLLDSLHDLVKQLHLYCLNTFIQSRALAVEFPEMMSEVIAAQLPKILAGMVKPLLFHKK
The assay is described as follows: Relative binding affinity for progesterone receptor compared to R5020.

In assay [3] the target is T2, Progesterone receptor (Rattus norvegicus). The assay is described as follows: Tissue distribution in uterus/blood 1 hr after [18F]4 injection into estrogen-primed immature rats at normal dose. The format is functional, tissue-based. Put shortly:
(§1)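 Female Sprague-Dawley rats, 23 days old, primed with estradiol 5 μg s.c. in 20% ethanol/sunflower oil on two days and used 24 h later. Under ether, they received 51 μCi tracer (30 Ci/mmol) iv via the tail vein in 0.1 mL 10% ethanol/saline. Killed by decapitation at 1 h; tissues weighed and gamma-counted. Results as %ID/g or tissue ratios, mean ± SD, n = 5.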

Assay [4] has the same target. The assay is described as follows: Tissue distribution in uterus 1 hr after [18F]-4 injection into estrogen-primed immature rats co-injected with uterin uptake blocker (ORG 2058). In kind it is functional, tissue-based. Put shortly: (§2)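 Blocking group: estrogen-primed immature female Sprague-Dawley rats (estradiol 5 μg s.c. ×2 days, used 24 h later). ORG 2058 18 μg was co-injected with the tracer dose iv via tail vein, 0.2 mL injection volume in 10% ethanol/saline. Killed 1 h later; tissues weighed and gamma-counted. Results as %ID/g or ratios, mean ± SD, n = 5.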

For assay [5] the target is unchanged. The assay is described as follows: Tissue distribution in bone 1 hr after [18F]-4 injection into estrogen-primed immature rats co-injected with uterine uptake blocker (ORG 2058). The following applies: Bone element. The format is functional, tissue-based. Put shortly: as §2
Assay [6] has the same target. The experiment in a line: Tissue distribution in brain 3 hr after [18F]4 injection into estrogen-primed immature rats. In kind it is functional, tissue-based. In outline:
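Immature female Sprague-Dawley rats, estradiol-primed (5 μg s.c. in 20% ethanol/sunflower oil, two successive days, used 24 h later). Tracer (30 Ci/mmol) in 10% ethanol/saline was injected iv into the tail vein under ether anesthesia. Animals were decapitated 3 h postinjection; organs weighed and gamma-counted. %ID/g, mean ± SD, n = 5.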

Assay [7] shares this target. The experiment in a line: Tissue distribution in liver 1 hr after [18F]4 injection into estrogen-primed immature rats at normal dose. In kind it is functional, tissue-based. In outline:
as §1

Assay [8] has the same target. The experiment in a line: Tissue distribution in lung 1 hr after [18F]4 injection into estrogen-primed immature rats at normal dose. The format is functional, tissue-based. Put shortly:
as §1

Assay [9] has the same target. The assay is described as follows: Tissue distribution in muscle 1 hr after [18F]4 injection into estrogen-primed immature rats co-injected with uterine uptake blocker (ORG2058). The format is functional, tissue-based. In outline:
as §2

For assay [10] the target is unchanged. The assay is described as follows: Tissue distribution in ovaries 1 hr after [18F]4 injection into estrogen-primed immature rats at low dose. The following applies: Female gonad. In kind it is functional, tissue-based. In outline: (§3)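 Estrogen-primed immature female Sprague-Dawley rats (estradiol 5 μg s.c. daily ×2, used 24 h later) were given a reduced tracer dose of 30 μCi in 0.04 mL 10% ethanol/saline, tail vein iv, under ether. Decapitated at 1 h; organs weighed and gamma-counted. Results as %ID/g or uterus/tissue ratio, mean ± SD, n = 5.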

Assay [11] shares this target. The experiment in a line: Tissue distribution in blood 1 hr after [18F]4 injection into estrogen-primed immature rats at low dose. In kind it is functional, tissue-based. In outline: as §3
The target is the same in assay [12]. The assay is described as follows: Tissue distribution in fat 1 hr after [18F]4 injection into estrogen-primed immature rats co-injected with uterine uptake blocker (ORG 2058). The following applies: Adipose tissue. The format is functional, tissue-based. Put shortly: as §2

With `CC(=O)[C@@]12O[C@](C)(c3ccc(F)cc3)O[C@@H]1CC1C3CCC4=CC(=O)CC[C@]4(C)C3CC[C@@]12C` (some centres undefined), the relative binding affinity (RBA) was 6 in assay [1] and 53 in assay [2]. Besides, the uterus/blood ratio in assay [3] is 6.59. Besides, the Injected dose/g in assay [4] came out at 1.27%; in assay [5] it was 1.44%; in assay [6], 0.2%; in assay [7] it was 3.41%; in assay [8], 1.3%; in [9] it was 0.76%. For the same molecule, the Injected dose/g in assay [10] was 3.68%; in assay [11] it was 0.52%; in [12], 3.77%.
On to `C[C@@]1(c2ccc(F)cc2)O[C@@H]2CC3C4CCC5=CC(=O)CC[C@@H]5C4CC[C@]3(C)[C@]2(C(=O)CO)O1` (some centres undefined), for which the relative binding affinity (RBA) in assay [1] stood at 140; in assay [2], 240. The uterus/blood ratio in assay [3] came to 14. The Injected dose/g worked out at 0.86% in assay [4]; 0.6% in [5]; 0.06% in [6]; 4.25% in [7]; 0.6% in assay [8]; 0.35% in [9]. The Injected dose/g in assay [10] is 2.66%; in assay [11], 0.28%; in assay [12], 2.76%.
